Laboratory results reported in paper PMC3566574 (Organic & biomolecular chemistry, 2012).

Experiments:
[1] = test system: AbaR; experiment: AbaR antagonism reporter gene assay; assay type: cell-based, Acinetobacter baumannii; settings: 100 μM against OH-dDHL at 700 nM; triplicate, error ±10%
[2] = biological target: T1, LasR (Pseudomonas aeruginosa, UniProt P25084); experiment: LasR agonism reporter gene assay; assay type: cell-based; settings: 100 μM, normalized to OdDHL at 100 μM (100%); triplicate, error ≤10%
[3] = test system: AbaR; experiment: AbaR agonism reporter gene assay; assay type: cell-based, Acinetobacter baumannii; settings: 100 μM, normalized to OH-dDHL at 100 μM (100%); triplicate, error ±10%
Procedure, shortened: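 Overnight A. baumannii abaI::lacZ culture diluted 1:100 in LB (pH 7.0), added to test compound from DMSO stock (final 100 or 10 μM), incubated statically at 37 °C for 18–24 h. OD600 read; aliquot lysed with Z buffer, CHCl3 and 0.1% SDS; ONPG 20 min at […], stopped with 1 M Na2CO3; A420/A550 converted to Miller units. Triplicate; scaled to 100 μM OH-dDHL (100%).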

[4] = biological target: T1, LasR; experiment: LasR antagonism reporter gene assay; assay type: cell-based; settings: 100 μM against OdDHL at 10 nM; triplicate, error ≤10%

T1 sequence (P25084 whole entry): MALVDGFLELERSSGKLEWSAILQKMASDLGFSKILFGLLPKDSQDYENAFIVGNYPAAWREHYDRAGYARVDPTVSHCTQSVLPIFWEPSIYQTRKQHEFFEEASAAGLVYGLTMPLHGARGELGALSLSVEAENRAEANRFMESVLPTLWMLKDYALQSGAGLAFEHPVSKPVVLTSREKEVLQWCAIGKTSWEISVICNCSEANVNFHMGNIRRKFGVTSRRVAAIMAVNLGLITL

CCCc1cn(CC(=O)NC2CCOC2=O)nn1 (stereo not shown) [I-A]
Inhibition [%] AbaR [1]: 47%
Activation [%] LasR [2]: 0%
Activation [%] AbaR [3]: 0%
Inhibition [%] LasR [4]: 55%
